The subject of this assay is Aryl hydrocarbon receptor (Cavia porcellus). The experiment in a line: AHR ligand binders displacing [3H]TCDD, late-stage follow-up, counter-screen for AHR activator project, cell lysate, guinea pig liver cytosol, radiometric (AID 602226). To be noted: [3H]TCDD HAP binding; for inhibition: at 10 µM, stronger effect = higher value. The procedure, abridged: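 assay system = guinea pig hepatic cytosol, AHR source | input = 2 mg/mL cytosolic protein | times = 1 h binding incubation, room temperature | technique = Hydroxyapatite capture, Tween-buffer washes, then scintillation counting | read-out = percent inhibition of specific [3H]TCDD binding, TCDF-defined nonspecific subtracted | repeats = three replicates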

[1] abbreviates: measured here: IC50 range lower bound.
[2] abbreviates: measured here: IC50 range upper bound.

This passage reports inhibition and IC50 results from PubChem BioAssay AID602226 (The Scripps Research Institute Molecular Screening Center, 2012).

For orientation: inhibition means the percentage by which the read-out fell short of the control. One may read the IC50 as the concentration needed to halve the response being measured.

Structures are written as SMILES. Activity calls are given as the source filed them.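 The calls were made as follows: active = average inhibition of labeled dioxin binding to the receptor of at least 10% at 10 µM; inactive = the rest.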

Take `Cc1nc(N)nc(Nc2ccc(Cl)cc2)c1Br`: the inhibition was 79%. In addition, the IC50 under setting [1] was found to be 100 nM. In addition, under setting [2], the IC50 is 1000 nM.

On to `CCOC(=O)Cc1cc(-c2ccc(O)cc2)nc2ccc3ccccc3c12`, for which the inhibition was 39%. Further, the IC50 under setting [1] came to 1000 nM.

As to `COc1ccc(NC(=O)c2cccc3c(Br)cccc23)cc1`, the inhibition is 65%. This compound also returned an IC50 under setting [1] of 100 nM. Moreover, the IC50 under setting [2] worked out at 1000 nM.

Turning to `COc1ccccc1NC(=O)c1ccc(C(=O)Nc2ccccc2OC)nc1`, the inhibition is 32%.

Take `Cc1csc(SCC(=O)Nc2ccc(Cl)cn2)n1`: the inhibition was 9.5% (inactive).

On to `Cc1ccc(-c2cc(-c3cccs3)[nH]n2)c(O)c1`, for which the inhibition is 99%. Under setting [2], this compound came in with an IC50 of 100 nM.
